Legend:
[1] = tested on: Rattus norvegicus; experiment: Distribution in rat liver 5 min after intravenous administration, injected dose/gm; assay type: ADME, organism-based; conditions: in vivo
Outline: (§1)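 Female Sprague-Dawley rats (300-320 g) under light ether anesthesia received a single injection of [77Br]-labeled tracer (50-100 µCi in 0.1 mL 0.9% NaCl, pH 3) into the femoral vein. Groups of five were decapitated at set times after a cardiac-puncture blood sample. Organs were dissected, blotted and weighed, and counted in a NaI(Tl) well γ-counter. Values are %ID/g against an injectate standard, mean ± SD (n=5).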

[2] = tested on: Rattus norvegicus; experiment: Distribution in brain of rat, 2 hr after intravenous administered, injected dose/gm; assay type: ADME, organism-based; conditions: in vivo
Outline: (§2)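 [77Br]Bromperidol at high specific activity (50-100 µCi in 0.1 mL 0.9% NaCl, pH 3) given into the femoral vein of 300-320-g female Sprague-Dawley rats under light ether anesthesia. At each time point, groups of five were decapitated after cardiac-puncture blood sampling. Organs were dissected, blotted, weighed and gamma-counted against an injectate standard. Values are % injected dose/g, mean ± SD, n=5.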

[3] = tested on: Rattus norvegicus; experiment: Distribution in rat intestine 15 min after intravenous administration, injected dose/gm; assay type: ADME, organism-based; conditions: in vivo, 0.25 h; outline: as §2
[4] = tested on: Rattus norvegicus; experiment: Distribution in rat liver 6 hr after intravenous administration, injected dose/gm; assay type: ADME, organism-based; conditions: in vivo; outline: as §1
[5] = tested on: Rattus norvegicus; experiment: Distribution in rat kidney, 8 hr after intravenous administration, injected dose/gm; assay type: ADME, organism-based; conditions: in vivo; outline: as §2
[6] = tested on: Rattus norvegicus; experiment: Distribution in rat heart 1 hr after intravenous administration, injected dose/gm; assay type: ADME, organism-based; conditions: in vivo; outline: as §2
[7] = tested on: Rattus norvegicus; experiment: Distribution in blood of rat, 30 min after intravenous administration, injected dose/gm; assay type: ADME, organism-based; conditions: in vivo, 0.5 h; outline: as §2
[8] = tested on: Rattus norvegicus; experiment: Distribution in rat kidney, 4 hr after intravenous administration, injected dose/gm; assay type: ADME, organism-based; conditions: in vivo; outline: as §2
[9] = tested on: Rattus norvegicus; experiment: Distribution in brain of rat, 4 hr after intravenous administered, injected dose/gm; assay type: ADME, organism-based; conditions: in vivo; outline: as §2
[10] = tested on: Rattus norvegicus; experiment: Distribution in rat heart 5 min after intravenous administration, injected dose/gm; assay type: ADME, organism-based; conditions: in vivo; outline: as §2
[11] = tested on: Rattus norvegicus; experiment: Distribution in rat kidney, 5 min after intravenous administration, injected dose/gm; assay type: ADME, organism-based; conditions: in vivo; outline: as §2
[12] = tested on: Rattus norvegicus; experiment: Distribution in rat heart 8 hr after intravenous administration, injected dose/gm; assay type: ADME, organism-based; conditions: in vivo; outline: as §2
[13] = tested on: Rattus norvegicus; experiment: Distribution in rat fat 6 hr after intravenous administration, injected dose/gm; assay type: ADME, organism-based, Adipose tissue; conditions: in vivo; outline: as §2
[14] = tested on: Rattus norvegicus; experiment: Distribution in rat heart 4 hr after intravenous administration, injected dose/gm; assay type: ADME, organism-based; conditions: in vivo; outline: as §2
[15] = tested on: Rattus norvegicus; experiment: Distribution in rat heart 2 hr after intravenous administration, injected dose/gm; assay type: ADME, organism-based; conditions: in vivo; outline: as §2
[16] = tested on: Rattus norvegicus; experiment: Distribution in rat skin 2 hr after intravenous administration, injected dose/gm; assay type: ADME, organism-based; conditions: in vivo; outline: as §1
[17] = tested on: Rattus norvegicus; experiment: Distribution in rat skin 1 hr after intravenous administration, injected dose/gm; assay type: ADME, organism-based; conditions: in vivo; outline: as §1
[18] = tested on: Rattus norvegicus; experiment: Distribution in rat liver 4 hr after intravenous administration, injected dose/gm; assay type: ADME, organism-based; conditions: in vivo; outline: as §1
[19] = tested on: Rattus norvegicus; experiment: Distribution in rat pancreas 15 min after intravenous administration, injected dose/gm; assay type: ADME, organism-based; conditions: in vivo, 0.25 h; outline: as §1
[20] = tested on: Rattus norvegicus; experiment: Distribution in rat heart 6 hr after intravenous administration, injected dose/gm; assay type: ADME, organism-based; conditions: in vivo; outline: as §2
[21] = tested on: Rattus norvegicus; experiment: Distribution in rat fat 15 min after intravenous administration, injected dose/gm; assay type: ADME, organism-based, Adipose tissue; conditions: in vivo, 0.25 h; outline: as §2
[22] = tested on: Rattus norvegicus; experiment: Distribution in rat lungs 5 min after intravenous administration, injected dose/gm; assay type: ADME, organism-based, Lung; conditions: in vivo; outline: as §1
[23] = tested on: Rattus norvegicus; experiment: Distribution in rat skin 4 hr after intravenous administration, injected dose/gm; assay type: ADME, organism-based; conditions: in vivo; outline: as §1
[24] = tested on: Rattus norvegicus; experiment: Distribution in rat muscle 5 min after intravenous administration, injected dose/gm; assay type: ADME, organism-based, Muscle tissue; conditions: in vivo; outline: as §1
[25] = tested on: Rattus norvegicus; experiment: Distribution in rat lungs 8 hr after intravenous administration, injected dose/gm; assay type: ADME, organism-based, Lung; conditions: in vivo; outline: as §1
[26] = tested on: Rattus norvegicus; experiment: Distribution in rat skin 8 hr after intravenous administration, injected dose/gm; assay type: ADME, organism-based; conditions: in vivo; outline: as §1
[27] = tested on: Rattus norvegicus; experiment: Distribution in rat uterus 2 hr after intravenous administration, injected dose/gm; assay type: ADME, organism-based; conditions: in vivo; outline: as §1
[28] = tested on: Rattus norvegicus; experiment: Distribution in rat liver 1 hr after intravenous administration, injected dose/gm; assay type: ADME, organism-based; conditions: in vivo; outline: as §2
[29] = tested on: Rattus norvegicus; experiment: Distribution in rat intestine 8 hr after intravenous administration, injected dose/gm; assay type: ADME, organism-based; conditions: in vivo; outline: as §2
[30] = tested on: Rattus norvegicus; experiment: Distribution in brain of rat, 8 hr after intravenous administered, injected dose/gm; assay type: ADME, organism-based; conditions: in vivo; outline: as §2
[31] = tested on: Rattus norvegicus; experiment: Distribution in blood of rat, 15 min after intravenous administration, injected dose/gm; assay type: ADME, organism-based; conditions: in vivo, 0.25 h; outline: as §2
[32] = tested on: Rattus norvegicus; experiment: Distribution in rat kidney, 6 hr after intravenous administration, injected dose/gm; assay type: ADME, organism-based; conditions: in vivo; outline: as §2
[33] = tested on: Rattus norvegicus; experiment: Distribution in rat spleen 8 hr after intravenous administration, injected dose/gm; assay type: ADME, organism-based; conditions: in vivo; outline: as §1
[34] = tested on: Rattus norvegicus; experiment: Distribution in rat pancreas 8 hr after intravenous administration, injected dose/gm; assay type: ADME, organism-based; conditions: in vivo; outline: as §1
[35] = tested on: Rattus norvegicus; experiment: Distribution in rat spleen 15 min after intravenous administration, injected dose/gm; assay type: ADME, organism-based; conditions: in vivo, 0.25 h; outline: as §1
[36] = tested on: Rattus norvegicus; experiment: Distribution in rat intestine 6 hr after intravenous administration, injected dose/gm; assay type: ADME, organism-based; conditions: in vivo; outline: as §2
[37] = tested on: Rattus norvegicus; experiment: Distribution in rat fat 30 min after intravenous administration, injected dose/gm; assay type: ADME, organism-based, Adipose tissue; conditions: in vivo, 0.5 h; outline: as §2
[38] = tested on: Rattus norvegicus; experiment: Distribution in rat lungs 15 min after intravenous administration, injected dose/gm; assay type: ADME, organism-based, Lung; conditions: in vivo, 0.25 h; outline: as §1
[39] = tested on: Rattus norvegicus; experiment: Distribution in rat uterus 6 hr after intravenous administration, injected dose/gm; assay type: ADME, organism-based; conditions: in vivo; outline: as §1
[40] = tested on: Rattus norvegicus; experiment: Distribution in rat skin 15 min after intravenous administration, injected dose/gm; assay type: ADME, organism-based; conditions: in vivo, 0.25 h; outline: as §1
[41] = tested on: Rattus norvegicus; experiment: Distribution in rat muscle 30 min after intravenous administration, injected dose/gm; assay type: ADME, organism-based, Muscle tissue; conditions: in vivo, 0.5 h; outline: as §1
[42] = tested on: Rattus norvegicus; experiment: Distribution in rat uterus 4 hr after intravenous administration, injected dose/gm; assay type: ADME, organism-based; conditions: in vivo; outline: as §1
[43] = tested on: Rattus norvegicus; experiment: Distribution in brain of rat, 1 hr after intravenous administered, injected dose/gm; assay type: ADME, organism-based; conditions: in vivo; outline: as §2
[44] = tested on: Rattus norvegicus; experiment: Distribution in rat uterus 15 min after intravenous administration, injected dose/gm; assay type: ADME, organism-based; conditions: in vivo, 0.25 h; outline: as §1
[45] = tested on: Rattus norvegicus; experiment: Distribution in rat kidney, 2 hr after intravenous administration, injected dose/gm; assay type: ADME, organism-based; conditions: in vivo; outline: as §2
[46] = tested on: Rattus norvegicus; experiment: Distribution in rat pancreas 6 hr after intravenous administration, injected dose/gm; assay type: ADME, organism-based; conditions: in vivo; outline: as §1
[47] = tested on: Rattus norvegicus; experiment: Distribution in rat skin 30 min after intravenous administration, injected dose/gm; assay type: ADME, organism-based; conditions: in vivo, 0.5 h; outline: as §1
[48] = tested on: Rattus norvegicus; experiment: Distribution in brain of rat, 30 min after intravenous administered, injected dose/gm; assay type: ADME, organism-based; conditions: in vivo, 0.5 h; outline: as §2
[49] = tested on: Rattus norvegicus; experiment: Distribution in brain of rat, 5 min after intravenous administered, injected dose/gm; assay type: ADME, organism-based; conditions: in vivo; outline: as §2
[50] = tested on: Rattus norvegicus; experiment: Distribution in rat skin 6 hr after intravenous administration, injected dose/gm; assay type: ADME, organism-based; conditions: in vivo; outline: as §1

## O=C(CCCN1CCC(O)(c2ccc(Br)cc2)CC1)c1ccc(F)cc1 [BROMPERIDOL]
[1]
  Distribution: 1.03%
[2]
  Distribution: 1.85%
[3]
  Distribution: 0.91%
[4]
  Distribution: 4.16%
[5]
  Distribution: 1.77%
[6]
  Distribution: 0.55%
[7]
  Distribution: 0.08%
[8]
  Distribution: 1.95%
[9]
  Distribution: 1.61%
[10]
  Distribution: 2.29%
[11]
  Distribution: 4.96%
[12]
  Distribution: 0.3%
[13]
  Distribution: 0.19%
[14]
  Distribution: 0.36%
[15]
  Distribution: 0.46%
[16]
  Distribution: 0.17%
[17]
  Distribution: 0.2%
[18]
  Distribution: 4.08%
[19]
  Distribution: 4.72%
[20]
  Distribution: 0.39%
[21]
  Distribution: 0.16%
[22]
  Distribution: 13.6%
[23]
  Distribution: 0.14%
[24]
  Distribution: 0.32%
[25]
  Distribution: 1.14%
[26]
  Distribution: 0.14%
[27]
  Distribution: 1.07%
[28]
  Distribution: 2.99%
[29]
  Distribution: 0.85%
[30]
  Distribution: 1.29%
[31]
  Distribution: 0.11%
[32]
  Distribution: 1.93%
[33]
  Distribution: 1.86%
[34]
  Distribution: 2.05%
[35]
  Distribution: 3.29%
[36]
  Distribution: 0.98%
[37]
  Distribution: 0.2%
[38]
  Distribution: 6.29%
[39]
  Distribution: 1.2%
[40]
  Distribution: 0.19%
[41]
  Distribution: 0.23%
[42]
  Distribution: 1.07%
[43]
  Distribution: 2.48%
[44]
  Distribution: 2.24%
[45]
  Distribution: 2.93%
[46]
  Distribution: 2.83%
[47]
  Distribution: 0.2%
[48]
  Distribution: 2.82%
[49]
  Distribution: 2.26%
[50]
  Distribution: 0.14%
